The values below come from ChEMBL document CHEMBL1828535, “Synthesis and in vitro activity of novel N-3 acylated TSAO-T compounds against HIV-1 and HCV” (Eur J Med Chem, 2011).

The source made the active and inactive calls. The rule behind the calls is not given here.

For series [1], the system named is Human immunodeficiency virus 1. As to the kind of experiment: Antiviral activity against HIV1 3B infected in human CEM cells assessed as inhibition of virus-induced cytopathicity after 4 days. The format is functional, organism-based. The note with it: Human immunodeficiency virus 1, 3B, CCRF-CEM, 96 h. In outline:
(§1)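 CEM cells at 4 x 10⁶/mL infected with HIV-1 IIIB or HIV-2 ROD at ~100 CCID₅₀ per mL of cell suspension; compound present; syncytia formation scored microscopically after 4 days; EC₅₀ = concentration inhibiting virus-induced cytopathicity by 50%.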

In series [2] the test system is Human immunodeficiency virus 2. As to the kind of experiment: Antiviral activity against HIV2 ROD infected in human CEM cells assessed as inhibition of virus-induced cytopathicity after 4 days. The format is functional, organism-based. The note with it: Human immunodeficiency virus 2, ISOLATE ROD, CCRF-CEM, 96 h. The gist of the method:
as §1
(Protection from cytopathic effect is a common read-out in antiviral testing.)

Series [3] in a line: Cytotoxicity against human CEM cells after 4 days. The format is cell-based. The conditions noted are these: CEM (CCRF-CEM) cells. The gist of the method: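 CC₅₀ taken as concentration inhibiting CEM cell proliferation by 50%.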
The subject of series [4] is Hepatitis C virus. The experiment in a line: Antiviral activity against HCV2a JFH1 infected in human Huh7 cells assessed as inhibition of viral replication after 72 hrs by luciferase reporter gene assay. The note with it: JFH-1, Huh-7, 72 h. The format is functional, organism-based, Hepacivirus hominis.
A short description of series [5]: Cytotoxicity against human HuH7 cells after 72 hrs. Format: cell-based, Huh-7.
Series [6] deals with Human immunodeficiency virus 1. As to the kind of experiment: Antiviral activity against HIV1 harboring reverse transcriptase E138K mutant infected in human CEM cells assessed as inhibition of virus-induced cytopathicity after 4 days. Format: functional, organism-based. The conditions noted are these: CCRF-CEM. The gist of the method:
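CEM cells at 4 x 10⁶ cells/mL infected with HIV-1/E138K (RT mutant strain selected under TSAO-m³T) at about 100 CCID₅₀ per mL of cell suspension. Syncytia formation scored microscopically after 4 days. EC₅₀ taken as the concentration inhibiting virus-induced cytopathicity by 50%.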

Series [7] in a line: Chemical stability of the compound in phosphate buffered saline assessed as compound degradation after 72 hrs. The format is physicochemical. The conditions noted are these: buffer. The gist of the method: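 Compound held in PBS at 37 °C for 72 h; degradation judged by comparing LCMS spectra before and after incubation.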

Take `CNC(=O)CCCC(=O)n1c(=O)c(C)cn([C@@H]2O[C@H](CO[Si](C)(C)C(C)(C)C)[C@@]3(OS(=O)(=O)C=C3N)[C@H]2O[Si](C)(C)C(C)(C)C)c1=O`: the results for the concentration for a half-maximal effect (EC50) in series [1], in series [2] and in series [4] were 0.059 µM, at least 4 µM and 12 µM, respectively. This compound also registered a CC50 at 96 h in series [3] of 9.1 µM. In addition, the 50% cytotoxic concentration (CC50) at 72 h in series [5] is over 100 µM. Moreover, the inhibition result in series [6] is “inactive”. In addition, the Stability result in series [7] was “Stable”.
Turning to `Cc1cn([C@@H]2O[C@H](CO[Si](C)(C)C(C)(C)C)[C@@]3(OS(=O)(=O)C=C3N)[C@H]2O[Si](C)(C)C(C)(C)C)c(=O)[nH]c1=O`, the EC50 in series [2] is over 20 µM; in series [4] it was 14 µM. The CC50 at 96 h in series [3] came out at 12 µM. In addition, the cytotoxic concentration (CC50) at 72 h in series [5] is over 100 µM. Further, in series [6], the inhibition result is “inactive”.
Take `CNC(=O)CCCCn1c(=O)c(C)cn([C@@H]2O[C@H](CO[Si](C)(C)C(C)(C)C)[C@@]3(OS(=O)(=O)C=C3N)[C@H]2O[Si](C)(C)C(C)(C)C)c1=O`: the EC50 in series [2] was over 10 µM. In addition, in series [3], the CC50 at 96 h turned out to be 10 µM. Also, the inhibition result in series [6] was “inactive”.
For `Cc1cn([C@@H]2O[C@H](CO[Si](C)(C)C(C)(C)C)[C@@]3(OS(=O)(=O)C=C3N)[C@H]2O[Si](C)(C)C(C)(C)C)c(=O)n(C(=O)c2ccccc2)c1=O`, the results for the EC50 in series [1], in series [2] and in series [4] were 0.049 µM, at least 4 µM and 9.8 µM, respectively. In series [3], the cytotoxic concentration (CC50) at 96 h came to 54 µM. In addition, the CC50 at 72 h in series [5] is over 100 µM. Further, the inhibition result in series [6] was “inactive”. Besides, in series [7], the Stability result is on record as “Stable”.
`Cc1cn([C@@H]2O[C@H](CO[Si](C)(C)C(C)(C)C)[C@@]3(OS(=O)(=O)C=C3N)[C@H]2O[Si](C)(C)C(C)(C)C)c(=O)n(C(=O)CCCC(=O)N(C)C)c1=O`: the figures for the concentration giving a half-maximal response (EC50) in series [1], in series [2] and in series [4] were 0.032 µM, at least 4 µM and 4.4 µM, respectively. Further, it took 9.5 µM to reach half-maximal cytotoxicity in series [3] (CC50 at 96 h). In addition, the CC50 at 72 h in series [5] is over 100 µM. For the same compound, in series [6], the inhibition entry was “inactive”. For the same compound, the Stability result in series [7] is “Stable”.
With `COC(=O)CCCC(=O)n1c(=O)c(C)cn([C@@H]2O[C@H](CO[Si](C)(C)C(C)(C)C)[C@@]3(OS(=O)(=O)C=C3N)[C@H]2O[Si](C)(C)C(C)(C)C)c1=O`, the results for the EC50 in series [1], in series [2] and in series [4] were 0.054 µM, at least 4 µM and 11 µM, respectively. This compound showed a CC50 at 96 h in series [3] of 9.9 µM. The compound further yielded a CC50 at 72 h in series [5] of over 100 µM. Also, the inhibition entry in series [6] was “inactive”. In series [7], the Stability result is on record as “Stable”.
For `Cc1cn([C@@H]2O[C@H](CO[Si](C)(C)C(C)(C)C)[C@@]3(OS(=O)(=O)C=C3N)[C@H]2O[Si](C)(C)C(C)(C)C)c(=O)n(C(=O)CCCC(=O)OCc2ccccc2)c1=O`, the EC50 in series [1] is 0.04 µM; in series [2], at least 4 µM; in series [4], 10 µM. The compound also registered a CC50 at 96 h in series [3] of 9.2 µM. For the same compound, the CC50 at 72 h in series [5] was over 100 µM. For the same compound, in series [6], the inhibition result was “inactive”. In addition, the Stability entry in series [7] is reported as “Stable”.
Consider `Cc1cn([C@@H]2O[C@H](CO[Si](C)(C)C(C)(C)C)[C@@]3(OS(=O)(=O)C=C3N)[C@H]2O[Si](C)(C)C(C)(C)C)c(=O)n(C(=O)CCCC(=O)OC(C)(C)C)c1=O`, for which the 50% effective concentration (EC50) is 0.033 µM in series [1], at least 4 µM in series [2] and 11 µM in series [4]. Besides, the 50% cytotoxic concentration (CC50) at 96 h in series [3] was determined as 11 µM. Besides, in series [5], the cytotoxic concentration (CC50) at 72 h is over 100 µM. In addition, the inhibition entry in series [6] is “inactive”. For the same compound, in series [7], the Stability result is “Stable”.
In the case of `COC(=O)c1cccc(C(=O)n2c(=O)c(C)cn([C@@H]3O[C@H](CO[Si](C)(C)C(C)(C)C)[C@@]4(OS(=O)(=O)C=C4N)[C@H]3O[Si](C)(C)C(C)(C)C)c2=O)c1`, the EC50 in series [1] is 0.041 µM; in series [2] it was at least 4 µM; in series [4], 8.2 µM. Further, the CC50 at 96 h in series [3] was found to be 14 µM. Further, the CC50 at 72 h in series [5] was over 100 µM. In addition, in series [6], the inhibition result is “inactive”. Further, in series [7], the Stability result is on record as “Stable”.
Regarding `C[C@@]1(O)[C@H](O)[C@@H](CO)O[C@H]1n1ccc(N)nc1=O`, the half-maximal effective concentration (EC50) in series [4] came out at 2.4 µM. For the same compound, the half-maximal cytotoxic concentration (CC50) at 72 h in series [5] was over 33 µM. In addition, in series [6], the inhibition result is “inactive”.
Take `COC(=O)n1c(=O)c(C)cn([C@@H]2O[C@H](CO[Si](C)(C)C(C)(C)C)[C@@]3(OS(=O)(=O)C=C3N)[C@H]2O[Si](C)(C)C(C)(C)C)c1=O`: the 50% effective concentration (EC50) in series [1] was 0.07 µM; in series [2], at least 100 µM; in series [4], over 100 µM. Further, the 50% cytotoxic concentration (CC50) at 96 h in series [3] was over 100 µM. The CC50 at 72 h in series [5] is over 100 µM. In addition, the inhibition result in series [6] was “inactive”. Further, in series [7], the Stability result is “Stable”.
On to `Cc1cn([C@@H]2O[C@H](CO[Si](C)(C)C(C)(C)C)[C@@]3(OS(=O)(=O)C=C3N)[C@H]2O[Si](C)(C)C(C)(C)C)c(=O)n(C(=O)CCCBr)c1=O`, for which the EC50 in series [1] is 0.052 µM; in series [2], at least 4 µM; in series [4], 43 µM. This compound came in with a CC50 at 96 h in series [3] of 11 µM. The same compound came in with a half-maximal cytotoxic concentration (CC50) at 72 h in series [5] of over 100 µM. The inhibition result in series [6] is “inactive”. For the same compound, the Stability entry in series [7] was “Stable”.
On to `Cc1cn([C@@H]2O[C@H](CO[Si](C)(C)C(C)(C)C)[C@@]3(OS(=O)(=O)C=C3N)[C@H]2O[Si](C)(C)C(C)(C)C)c(=O)n(C(=O)CCCC(N)=O)c1=O`, for which the results for the EC50 in series [1], in series [2] and in series [4] were 0.038 µM, at least 4 µM and 9 µM, respectively. Besides, half-maximal cytotoxicity in series [3] (CC50 at 96 h) was put at 8.7 µM. In series [5], this compound displayed a CC50 at 72 h of over 100 µM. In series [6], the inhibition result is “inactive”. Moreover, the Stability result in series [7] was “Stable”.
As for `Cc1cn([C@@H]2O[C@H](CO[Si](C)(C)C(C)(C)C)[C@@]3(OS(=O)(=O)C=C3N)[C@H]2O[Si](C)(C)C(C)(C)C)c(=O)n(C(=O)C2CC2)c1=O`, the EC50 in series [1] was 0.042 µM; in series [2] it was at least 4 µM; in series [4], 8.5 µM. Moreover, it took 11 µM to reach half-maximal cytotoxicity in series [3] (CC50 at 96 h). Besides, the CC50 at 72 h in series [5] was over 100 µM. The inhibition result in series [6] is “inactive”. Besides, in series [7], the Stability entry is “Stable”.
In the case of `CSC(=O)CCCC(=O)n1c(=O)c(C)cn([C@@H]2O[C@H](CO[Si](C)(C)C(C)(C)C)[C@@]3(OS(=O)(=O)C=C3N)[C@H]2O[Si](C)(C)C(C)(C)C)c1=O`, the concentration for a half-maximal effect (EC50) is 0.037 µM in series [1], at least 4 µM in series [2] and 7 µM in series [4]. The compound further displayed a cytotoxic concentration (CC50) at 96 h in series [3] of 9.9 µM. Also, the CC50 at 72 h in series [5] is over 100 µM. Further, the inhibition entry in series [6] is “inactive”. Moreover, the Stability entry in series [7] is “Stable”.
`Cc1cn([C@@H]2O[C@H](CO[Si](C)(C)C(C)(C)C)[C@@]3(OS(=O)(=O)C=C3N)[C@H]2O[Si](C)(C)C(C)(C)C)c(=O)n(C(=O)CCCC(=O)NCc2ccccc2)c1=O`: the half-maximal effective concentration (EC50) is 0.052 µM in series [1], at least 4 µM in series [2] and 7.6 µM in series [4]. In series [3], this compound gave a CC50 at 96 h of 8.8 µM. The cytotoxic concentration (CC50) at 72 h in series [5] is over 100 µM. Also, the inhibition entry in series [6] is “inactive”. For the same compound, the Stability entry in series [7] is recorded as “Stable”.
In turn, `Cc1cn([C@@H]2O[C@H](CO[Si](C)(C)C(C)(C)C)[C@@]3(OS(=O)(=O)C=C3N)[C@H]2O[Si](C)(C)C(C)(C)C)c(=O)n(C(=O)OC(C)(C)C)c1=O` registered a CC50 at 96 h in series [3] of 26 µM. Further, the inhibition entry in series [6] was “inactive”.
Take `Cc1cn([C@@H]2O[C@H](CO[Si](C)(C)C(C)(C)C)[C@@]3(OS(=O)(=O)C=C3N)[C@H]2O[Si](C)(C)C(C)(C)C)c(=O)n(C)c1=O`: the EC50 in series [1] was 0.037 µM; in series [2], over 250 µM; in series [4], over 100 µM. In series [3], this compound displayed a 50% cytotoxic concentration (CC50) at 96 h of 115 µM. This compound had a cytotoxic concentration (CC50) at 72 h in series [5] of over 100 µM. Further, the inhibition entry in series [6] is “inactive”.

One may read the EC50 as the concentration at which the effect is half-maximal. In general, CC50 refers to the concentration at which the toxic effect on the cells reaches its halfway point. High values mean better tolerance by the cells, low ones harm at low concentration.
